Measurements reported in paper PMC3188669 (Journal of medicinal chemistry, 2011).

Experiments:
[1] = test system: human basal cell carcinoma (BCC1) cells; test: PS uptake, retention and subcellular localization in BCC1 cells; format: cell-based; settings: for lowering of cellular uptake relative to PS 4: 30 min, 200 nM PS; for lowering of cellular uptake relative to PS 4 / subcellular localization after 30 min incubation: serum-free DMEM
Outline: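 Subconfluent BCC1 cells grown in DMEM with 10% FCS were washed twice in serum-free DMEM. They were incubated with test compound in DMEM with or without 10% FCS: 30 min serum-free at 0.2 μM or 3.2 μM, or 24 h at 3.2 μM. Cells were washed and imaged at 640X under phase contrast and fluorescence (Ex 410/40, Em 675/750 nm). Redistribution was imaged again after 4 h in compound- and serum-free DMEM.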

[2] = test system: STAT3; test: Light-mediated photoreaction in BCC1 cells; format: cell-based, human; settings: 2 h PS, 665 nm, 3 J/cm^2
Outline: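 Subconfluent BCC1 cells were incubated 2 h in serum-free DMEM with 2-fold serial dilutions of test compound and then washed. They were irradiated in serum-free medium at 37°C with 665 nm dye-laser light for 9 min and extracted immediately. Cell PS was measured by extract fluorescence (Ex 415, Em 667 nm). RIPA lysates (20 μg) were immunoblotted for STAT3, EGFR, p38 and P-p38 with ECL detection. STAT3 crosslinking was expressed as % monomer converted to dimer form I.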

[3] = test system: Colon26 tumors; test: In vivo PDT efficacy in BALB/c mice bearing Colon26 tumors; settings: 1.0 μmol/kg, light 128 J/cm^2, 14 mW/cm^2 at 24 h post injection, 10 mice/group
Outline: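 Hair around the subcutaneous tumor was removed. At 4–5 mm diameter, mice received test compound at 1 μmol/kg. At 24 h, unanaesthetised mice restrained in holders were irradiated at 660–674 nm according to compound, with power monitored throughout. Mice were checked daily and volume was calculated as L×W²/2. Cure meant no palpable tumor by day 60–90; mice were euthanised at 400 mm³.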

[4] = test system: Colon26 cells; test: In vitro photosensitizing efficacy, MTT assay; format: cell-based, mouse; settings: 24 h incubation, variable light doses; for in vitro efficacy (PS 4, 12, 23): Colon26, 0.0625 μM
Outline: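 Colon26 cells were seeded at 3 × 10³ cells/well in RPMI with 10% FCS and left overnight. Test compound was added for 24 h at 37°C in the dark, then replaced with drug-free complete medium. Cells were irradiated at 0–4 J/cm² at the compound's absorption peak (660–674 nm), 3.2 mW/cm², using an argon-pumped dye laser. After 48 h in the dark, MTT was added for the last 4 h and formazan was dissolved in DMSO. A570 was read. Survival was plotted against light dose; 4 wells, 3 independent repeats.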

[5] = test system: Colon26 cells; test: PS uptake by Colon26 cells, flow cytometry; format: cell-based, mouse; settings: 24 h post incubation
Outline: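 Colon26 cells were seeded at 0.33 × 10⁶/well and left overnight. Test compound was added at 100, 200, 400 or 800 nM in triplicate at 37°C, with compound-free wells for autofluorescence. Cells were trypsinised, neutralised in cold medium with 2% FCS, spun at 500 g for 5 min at 4°C, and resuspended in cold PBS/2% FCS on ice in the dark. Flow cytometry used Ex 633 nm and Em 730±45 nm, 10,000 events; mean fluorescence of triplicates minus autofluorescence.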

[6] = test system: Colon26 tumors; test: In vivo optical fluorescence imaging in BALB/c mice bearing Colon26 tumors; settings: for tumor versus skin fluorescence after tumor removal: 1 μmol/kg, 24 h post injection
Outline: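 Colon26 cells (1×10⁶ in 50 μL serum-free RPMI) were injected subcutaneously into the right posterior axilla and grown to 4–5 mm. Hair was removed the day before dosing. Mice were imaged under ip ketamine/xylazine with 540/40 nm illumination and a long-pass filter for 667/676 nm emission, and autofluorescence was removed by spectral unmixing. Tumor ROI was 20 mm, mean ± SD of 3 mice. After imaging, the tumor was excised and the skin flap imaged.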

[7] = test system: Colon26 tumors; test: PET imaging and biodistribution in BALB/c mice bearing Colon26 tumors; format: in vivo; settings: for time post injection giving the best imaging contrast: PET

## Peglate 3-devinyl-3-{1′-(m-iodobenzyoxy)ethyl}pyropheophoride-a [PS 7]
[1]; 3.2 μM, 24 h, 10% fetal calf serum
  cellular uptake in presence of serum proteins versus serum-free: several-fold higher
[1]; 3.2 μM, regardless of the incubation conditions
  subcellular localization after 24 h incubation: endosomal/lysosomal compartment
[1]
  lowering of cellular uptake relative to PS 4: > 100 fold
[2]
  photoreaction quantifiable by the biochemical markers: ineffective
[3]
  tumor cure (tumor-free on day 60), first series (Fig. 7A): ineffective

## CCC1=C(C)c2cc3[nH]c(cc4nc(c5c6[nH]c(cc1n2)c(C)c6C(=O)C5)C(CCC(=O)OC)[C@@H]4C)c(C)c3C(C)OCc1cccc(I)c1 (stereo partly drawn) [PS 1, Methyl 3-devinyl-3-{1′-(m-iodobenzyoxy)-ethyl}pyropheophoride-a]
[1]; 3.2 μM PS 1 or 0.2 μM PS 4
  subcellular localization after subsequent 4 h incubation in PS-free medium: lysosomal compartment
[1]
  lowering of cellular uptake relative to PS 4: > 100 fold
  subcellular localization after 30 min incubation: mitochondrial compartment
[1]; data not shown
  fluorescence (uptake) in presence of 10% fetal calf serum: ~ 5 fold lower
[2]
  photoreaction quantifiable by the biochemical markers: ineffective

## CC[C@H]1c2cc3[nH]c4c(c5nc(cc6[nH]c(cc(n2)[C@@H]1C)c(C(C)OCc1cccc(I)c1)c6C)C(C)=C5CCC(=O)O)CC(=O)c4c3C (stereo partly drawn) [PS 23, 3-deacetyl-3-(1′-m-iodobenzyloxyethyl)-7,8-dihydrophylloerythrin]
[1]
  lowering of cellular uptake relative to PS 4: 2 fold
[4]
  in vitro efficacy (PS 4, 12, 23): comparable in vitro efficacy
[5]
  PS uptake by Colon26 cells (rank order): PS 4 ≥ 23 > 12
[6]
  tumor versus skin fluorescence after tumor removal: tumor avid

## CC[C@H]1c2cc3[nH]c4c(c5nc(cc6[nH]c(cc(n2)[C@@H]1C)c(C(C)OCc1cccc([124I])c1)c6C)C(C)=C5CCC(=O)O)CC(=O)c4c3C (stereo partly drawn) [PS 27]
[7]; BALB/c mice, Colon26 tumor
  time post injection giving the best imaging contrast: 72 h

## CCC1=C(C)c2cc3[nH]c(cc4nc(c5c6[nH]c(cc1n2)c(C)c6C(=O)C5)C(CCC(=O)O)[C@@H]4C)c(C)c3C(C)OCc1cccc([124I])c1 (stereo partly drawn) [PS 6]
[7]; 24, 48 and 72 h post injection
  tumor uptake (PET): significant tumor uptake
[7]; BALB/c mice, Colon26 tumor
  time of maximum tumor uptake post injection: 24 h
  time post injection giving the best imaging contrast: 72 h

## CCc1c(C)c2cc3nc(c4c5[nH]c(cc6nc(cc1[nH]2)C(C)=C6C(C)OCc1cccc(I)c1)c(C)c5C(=O)C4)[C@@H](CCC(=O)O)[C@@H]3C (stereo partly drawn) [PS 12, 3-devinyl-3-ethyl-8-{1′-(m-iodobenzyoxy)-ethyl}-pyropheophoride-a]
[4]
  in vitro efficacy (PS 4, 12, 23): comparable in vitro efficacy
[5]
  PS uptake by Colon26 cells (rank order): PS 4 ≥ 23 > 12
[6]; 1.0 μmol/kg i.v., 24, 48 and 72 h post-injection, 3 mice/group
  tumor uptake by fluorescence imaging: lower tumor uptake

## CCC1=C(C)c2cc3[nH]c(cc4nc(c5c6[nH]c(cc1n2)c(C)c6C(=O)C5)C(CCC(=O)O)[C@@H]4C)c(C)c3C(C)OCc1cccc(I)c1 (stereo partly drawn) [PS 4, 3-devinyl-3-{1′-(m-iodobenzyoxy)-ethyl} pyropheophoride-a]
[1]
  subcellular localization after 30 min incubation: mitochondrial compartment
[4]
  in vitro efficacy (PS 4, 12, 23): comparable in vitro efficacy
[4]; Colon26, 0.3 μM
  relative PDT efficacy in vitro (PS 1, 4, 7): most effective
[5]
  PS uptake by Colon26 cells (rank order): PS 4 ≥ 23 > 12
[7]; BALB/c mice, Colon26 tumor
  time post injection giving the best imaging contrast: 72 h
[6]
  tumor versus skin fluorescence after tumor removal: tumor avid
